High-throughput results as filed in PubChem BioAssay.
Most compounds without a hit are left out; they make up all but 3.3% or so of the library.
LEDGF integ inh – blockers of LEDGF/p75-dependent integrase strand transfer – biochemical, TR-FRET, high throughput, primary screen. HIV-1 integrase (with human LEDGF/p75). TR-FRET IN-LEDGF/p75 DNA integration, Eu/Cy5. inhibition, % at 3.7 µM. 370,000 compounds, 0.64% hits;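 active means inhibition above the screen-wide mean plus 3 SD, cut at about 13% in these data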;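 further: signal is the Cy5 over europium emission ratio at 671 and 618 nm; 0% = plate median of compound wells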
TDP2 absorb – human TDP2 enzyme inhibitors, primary screen, biochemical, epi absorbance, recombinant enzyme; T5PNP hydrolysis, p-nitrophenol absorbance 415 nm; 370,000 compounds, 0.34% hits; AID 720702, 2013; inhibition, % at 12.8 µM;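 active means inhibition above the mean of all tested compounds plus 3 SD, set per campaign, cut at about 25% in these data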;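 further: 0% = DMSO with enzyme and 100% = buffer with substrate but no TDP2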
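Assay system: recombinant human TDP2 / Reagent: T5PNP substrate at 5 mM, a TopII-DNA adduct mimic / Measured by: epi absorbance from released p-nitrophenol / Evaluation: % inhibition relative to enzyme-containing and enzyme-free wells / Control set: enzyme-free and DMSO wells / Replicates: each compound tested once, singlicate / Schedule: enzyme reaction with compound for 2 h at 37 °C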
MBD2 DNA inh – inhibitors of MBD2 binding to methylated DNA, primary screen, biochemical, TR-FRET, DNA-binding domain, human; MBD2 binding to methylated oligonucleotide; inhibition, % at 4.4 µM; 370,000 compounds, 0.31% hits; AID 686964, 2013; in the data active means inhibition above about 13%
Target sequence (Q9UBB5 whole entry, looked up, the tested form may be a part): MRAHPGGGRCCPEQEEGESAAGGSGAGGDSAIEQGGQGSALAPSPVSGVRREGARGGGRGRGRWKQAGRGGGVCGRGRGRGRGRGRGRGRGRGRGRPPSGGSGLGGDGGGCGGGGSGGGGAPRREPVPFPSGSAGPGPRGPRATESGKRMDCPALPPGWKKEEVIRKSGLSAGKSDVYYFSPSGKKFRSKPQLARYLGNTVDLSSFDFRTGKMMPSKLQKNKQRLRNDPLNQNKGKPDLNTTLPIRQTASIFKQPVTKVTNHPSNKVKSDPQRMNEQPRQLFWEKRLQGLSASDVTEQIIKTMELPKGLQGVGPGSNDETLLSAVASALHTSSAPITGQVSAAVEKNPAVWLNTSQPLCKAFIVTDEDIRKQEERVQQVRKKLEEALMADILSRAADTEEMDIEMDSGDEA
UHRF1 MBD2 ctr – UHRF1 methylated DNA binding inhibitors, primary screen, counter-screen for MBD2 inhibitor project, biochemical, TR-FRET, human UHRF1, single concentration; E3 ubiquitin-protein ligase UHRF1 (Homo sapiens), Q96T88; UHRF1 binding to methylated oligo; inhibition, % at 4.4 µM; 370,000 compounds, 0.75% hits;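 further: UHRF1 SRA domain binding a hemimethylated CpG hairpin DNA probe; 0% = median of test compound wells and 100% = reference inhibitor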
SIAE inh – human SIAE inhibitors, primary screen, biochemical, fluorescence polarization, FP-Rh probe, 1536-well HTS. Sialate O-acetylesterase (Homo sapiens), Q9HAT2. 370,000 compounds, 0.69% hits. inhibition, % at 9.66 µM. AID 1053197, 2014. SIAE FP-Rh probe binding;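 active means inhibition above a cutoff: mean of compounds within the control limits plus 3 SD of those, cut at about 17% in these data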;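 further: 0% = plate median of compound wells and 100% = probe without SIAE protein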
PRMT1 inh – PRMT1 methyltransferase inhibitors, primary screen, biochemical, fluorescence polarization. Protein arginine N-methyltransferase 1 (Homo sapiens), Q99873. 370,000 compounds, 1.3% hits. inhibition, % at 2.79 µM. recombinant PRMT1, activity-based probe fluorescence polarization;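 active means inhibition above about 21% made by adding two undisclosed values, limit read from the data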
Target sequence (Q99873 whole entry, looked up): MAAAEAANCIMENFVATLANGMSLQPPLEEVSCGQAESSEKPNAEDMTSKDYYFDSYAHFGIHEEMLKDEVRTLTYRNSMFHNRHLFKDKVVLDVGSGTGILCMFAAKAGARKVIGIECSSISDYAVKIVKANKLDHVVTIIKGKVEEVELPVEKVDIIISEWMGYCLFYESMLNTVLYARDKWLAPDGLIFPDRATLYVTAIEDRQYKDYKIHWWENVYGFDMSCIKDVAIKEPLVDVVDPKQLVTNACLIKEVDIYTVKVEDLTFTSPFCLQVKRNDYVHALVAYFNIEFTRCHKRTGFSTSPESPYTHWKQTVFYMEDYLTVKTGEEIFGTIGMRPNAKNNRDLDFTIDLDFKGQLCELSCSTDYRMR
UHRF1 DNA bind – UHRF1 methylated DNA binding inhibitors, counter-screen for MBD2 inhibitor project, biochemical, TR-FRET, human UHRF1; shares compounds with MBD2 DNA inh; 1,000 compounds, 25% hits; UHRF1 binding to methylated oligonucleotide; inhibition, % at 4.4 µM;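 further: UHRF1 SRA domain binding a labeled hemimethylated CpG hairpin DNA; 0% = vehicle only and 100% = reference inhibitor with vehicle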
MBD2 DBD conf – inhibitors of MBD2 binding to methylated DNA, confirmation, biochemical, TR-FRET, DNA-binding domain, human; AID 720531, 2013; inhibition, % at 4.4 µM; 1,000 compounds, 26% hits; shares compounds with MBD2 DNA inh; TR-FRET MBD2-DBD binding to methylated oligonucleotide; in the data active means inhibition above about 14%
The depositor's hits bear a star; . = not tested or not shown. Unless noted, no stated cut-off is given here; in the data, active means inhibition above about 21%; inactive means the rest.

SMILES | LEDGF integ inh | TDP2 absorb | MBD2 DNA inh | UHRF1 MBD2 ctr | SIAE inh | PRMT1 inh | UHRF1 DNA bind | MBD2 DBD conf
COc1ccc(OC)c(NC(=O)c2c(NC(=O)CCC(=O)O)sc3c2CCCCC3)c1 | 2.8 | -5.4 | -0.6 | -3.4 | 11.5 | 16.7 | . | .
COC(=O)C(=Cc1ccncc1)c1cccc2ccccc12 | 2.0 | 0.7 | 39.7* | 0.1 | -2.3 | 1.7 | 7.3 | 2.1
O=C(CNc1ccccc1Cl)N/N=C1\CCCc2ccccc21 | 0.9 | 4.1 | 22.9* | 2.3 | -3.4 | 6.4 | 3.6 | 0.8
Cc1ccc(OCCn2c(CCNC(=O)c3ccc(F)cc3F)nc3ccccc32)cc1 | 2.9 | 0.2 | -1.1 | 2.6 | -4.9 | -0.6 | . | .
CC(=O)[C@@H]1[C@@H]2C(=O)N(Cc3ccccc3)C(=O)[C@@H]2C2c3ccccc3C=CN21 (stereo partly drawn) | 1.5 | 10.3 | -6.7 | -9.6 | -11.2 | 11.3 | . | .
CCOC(=O)c1c(C)n(C)c2ccc(OC)c([N+](=O)[O-])c12 | 1.8 | 2.2 | 13.4* | 28.6* | 7.9 | -0.9 | 8.7 | 1.4
CC(=NNC(=O)CSc1nnc(-c2ccccc2)n1-c1ccccc1)c1cccc([N+](=O)[O-])c1 | 1.4 | -3.6 | -1.1 | -0.1 | 9.5 | -12.3 | . | .
COc1cc2nc(N3CCNCC3)nc(N)c2cc1OC | -1.1 | 11.0 | 13.9* | 13.7 | -6.2 | -1.0 | 31.7* | 27.3*
Cc1ccc(NC(=S)N(CCCN2CCN(C)CC2)Cc2cccs2)cc1 | 3.9 | -16.8 | 16.3* | 25.2* | -6.2 | 11.7 | 8.9 | 2.7
O=C(NCC1CCN(C(=O)C(=O)c2cccs2)CC1)c1ccc2c(c1)CCO2 | -3.5 | 11.1 | 18.6* | 14.4 | -3.3 | 3.5 | 7.0 | 3.1
Cc1cc(NC(=O)CSc2nc(-c3cccs3)cc(C(F)(F)F)n2)no1 | -3.1 | -4.8 | -1.4 | 2.3 | -8.9 | 2.4 | . | .
O=S(=O)(Nc1cccc(S(=O)(=O)N2CCCC2)c1)c1cccc(Br)c1 | -2.4 | -0.3 | 104.5* | -1.1 | -3.3 | -4.5 | 8.3 | 1.6
CCOC(=O)C1=NOC(C(C)=O)(C(=O)NC2CCCC2)C1 (stereo not drawn) | 7.3 | 3.9 | 0.3 | -0.8 | -1.2 | 0.5 | . | .
COc1ccc(N(C)C(=O)Nc2ccc3c(c2)nnn3C)cc1 | 5.6 | -15.4 | -2.5 | 8.3 | -0.4 | -2.0 | . | .
COc1ccc(CC(=O)Nc2ccc(OC)c(NC(=O)c3ccco3)c2)cc1 | 2.3 | 6.1 | 15.0* | 19.7 | -0.1 | -1.8 | 3.5 | 5.8
Cc1ccc(C=NNC(=O)CSc2nc3sc4c(c3c(=O)n2-c2ccccc2)CCCC4)s1 | -0.5 | 1.4 | -1.0 | 0.4 | -5.5 | 1.8 | . | .
COc1ccccc1C(=O)NC(CCSC)C(=O)NCC(c1cccs1)N(C)C (stereo not drawn) | 0.4 | 0.3 | 14.2* | 2.8 | 0.6 | 5.1 | 11.4 | 2.2
O=C(NN=C1CCCC1)c1sc2ccccc2c1Cl | 4.1 | -18.2 | 3.4 | -5.2 | -0.4 | 0.0 | . | .
O=C(/C=C/c1cccs1)N1CCC2(CC1)Oc1ccc(Cl)cc1C(=O)C21CC(c2cccnc2)=NO1 (stereo not drawn) | 11.1 | -3.8 | 16.0* | -1.9 | 2.6 | -2.5 | 6.3 | 2.2
CC(Cl)C(=O)N1CCC(C(=O)NC2CCCc3ccccc32)CC1 (stereo not drawn) | 5.9 | 2.0 | -2.2 | -0.3 | -3.5 | -0.4 | . | .
C[C@H](NS(=O)(=O)c1ccccc1F)C(=O)OCC(=O)N1CCc2ccccc21 | -3.3 | -2.6 | 17.2* | -0.5 | 3.2 | -2.0 | 7.1 | 2.2
O=C(Cn1nc(-c2ccccc2Cl)ccc1=O)Nc1ccccc1-c1ccccc1 | 1.5 | -21.6 | 43.0* | -1.4 | 15.8 | -0.7 | 7.6 | 1.9
CC(=O)c1ccc(OC2(C)CCN(Cc3cc4ccccc4[nH]3)C2)cc1 (stereo not drawn) | -1.6 | 4.4 | 13.2* | 8.9 | 9.1 | 4.6 | 5.3 | 2.1
CCN(CC)C(=O)c1csc([C@@H]2O[C@H](CO)[C@H](O)[C@H](O)[C@H]2O)n1 | -0.7 | -8.4 | 26.2* | 2.3 | 2.7 | 0.3 | 3.5 | 3.1
COc1cc2c(cc1OC)[C@H](Cc1ccc(O)cc1)NCC2 | 2.1 | -7.2 | 1.4 | 1.3 | 4.4 | 1.6 | . | .
SMILES | LEDGF integ inh | TDP2 absorb | MBD2 DNA inh | UHRF1 MBD2 ctr | SIAE inh | PRMT1 inh | UHRF1 DNA bind | MBD2 DBD conf
COC(=O)[C@]12C[C@H](CC(=O)NCc3ccc(OC)c(OC)c3)C(=O)N(Cc3ccco3)C1=C[C@H](COCc1ccccc1)O[C@@H]2C | -2.9 | 1.7 | -4.5 | -3.4 | -11.2 | 3.7 | . | .
CCn1nc(C(=O)Nc2nc(-c3ccccn3)cs2)c2ccccc2c1=O | -5.4 | 3.3 | 27.0* | -2.5 | -4.3 | 3.9 | -2.9 | 4.4
O=C(CCSc1nc(-c2ccco2)cc(C(F)(F)F)n1)NCc1ccccn1 | 1.3 | -0.1 | 24.1* | 0.8 | -1.4 | 0.6 | 8.9 | 0.6
Cc1ccc(C)c(NC(=O)CN(C)C(=O)c2cccc(-n3cccc3)c2)c1 | 1.1 | 6.8 | 21.5* | 36.3* | -1.6 | 1.8 | 43.0* | 32.7*
Cc1cc(/C=C2\SC(=S)NC2=O)c(C)n1-c1ccccc1 | -0.6 | -5.6 | -5.3 | -3.4 | -8.1 | -2.7 | . | .
Cc1ccc(-c2ccc(CCC(=O)O)n2Cc2ccco2)cc1 | -1.0 | -15.4 | 88.4* | -0.4 | 5.3 | 15.2 | 9.6 | 4.9
O=C1C(=O)N(Cc2ccc(-c3ccc(F)nc3)cc2)c2ccc(OC(F)(F)F)cc21 | 0.0 | -3.1 | -6.5 | -2.5 | -1.3 | 1.9 | . | .
O=C(Cc1ccccc1F)Nc1nnc(-c2cccnc2)s1 | 0.3 | -3.5 | -1.4 | -1.6 | 2.4 | -1.2 | . | .
O=C(CCS(=O)(=O)c1ccc(Br)cc1)N1CCN(c2ccc(Cl)cc2)CC1 | -0.2 | 4.2 | -0.8 | -2.3 | 1.9 | -2.9 | . | .
COc1ccc2sc(-c3ccccc3OC)c(C#CCCO)c2c1 | 2.7 | -9.3 | 14.7* | 16.8 | -7.8 | 2.0 | 8.8 | 6.5
Cc1nc2ccccc2c(=O)n1CCc1ccccc1 | -0.8 | -1.4 | -0.2 | 0.4 | 11.9 | -0.5 | . | .
CCOC(=O)C1=NOC(C(=O)Nc2cc(C)cc(C)c2)(C(=O)C2CC2)C1 (stereo not drawn) | 1.7 | 6.7 | -0.6 | 0.2 | 1.1 | 0.7 | . | .
